ERp5 inh = blocks human ERp5 reductase activity on insulin; Q15084; ERp5 insulin aggregation, absorbance 650 nm, 90 min; inhibition, % at 9.99 µM; hit rate 0.05% among 350,000; AID 651711;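 active means mean replicate inhibition above about 25%, with every replicate also reaching it, limit read from the data, passing the limit was not always enough; inconclusive means only one of those two criteria met; inactive means neither criterion met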
SIRT5 block = sirtuin-5 (human) deacylase inhibition. AID 652115. inhibition, % at 15 µM. hit rate 1.1% among 330,000. Purified SirT5, succinyl-peptide AMC, trypsin-coupled fluorescence; in the data active means inhibition above about 15%; inconclusive means no clear call, values can overlap the other calls
S100A4 inh HTS = S100A4-myosin IIA interaction inhibition | inhibition, % at 10.7 µM | AID 652163 | P26447 | hit rate 0.14% among 360,000 | S100A4/TAMRA-MyoIIA peptide fluorescence polarization;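 active means mean inhibition of at least 70% across replicates, with every replicate also reaching that level; inconclusive means mean inhibition reaches 70% but some replicates fall short; inactive means mean inhibition below 70%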
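Compound dosing: one dose per compound; test system: human S100A4 monomer with TAMRA-labelled myosin IIA peptide; probe or stimulus: TAMRA-labelled myosin IIA heavy-chain peptide probe, 5 nM; medium: HEPES buffer with Ca2+, pH 7.2; schedule: 5 min incubation before reading; benchmarks: neutral control DMSO, positive control TFP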
INS-1E GSIS act = primary screen for activators of insulin secretion dependent on glucose, INS-1E cells, GLuc reporter luminescence. INS-1E GLuc reporter insulin secretion, 2-3 h. activation, % at 16.6 µM. hit rate 0.61% among 370,000. AID 743287;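 active means lowest replicate activation of at least 40%, so every replicate reaches that level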;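 further: 0% = median of neutral control wells and 100% = median of IBMX positive control wells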
PDI inh = PDI (human) enzyme inhibition. P07237. PDI insulin aggregation turbidity, A650, 90 min. inhibition, % at 10 µM. hit rate 0.052% among 350,000. AID 588391;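 active means mean inhibition across replicates of 30% or more, whatever share of single replicates reach that level; inconclusive means mean inhibition below 30% while every single replicate reaches 30%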
Target sequence (P07237 whole entry, looked up): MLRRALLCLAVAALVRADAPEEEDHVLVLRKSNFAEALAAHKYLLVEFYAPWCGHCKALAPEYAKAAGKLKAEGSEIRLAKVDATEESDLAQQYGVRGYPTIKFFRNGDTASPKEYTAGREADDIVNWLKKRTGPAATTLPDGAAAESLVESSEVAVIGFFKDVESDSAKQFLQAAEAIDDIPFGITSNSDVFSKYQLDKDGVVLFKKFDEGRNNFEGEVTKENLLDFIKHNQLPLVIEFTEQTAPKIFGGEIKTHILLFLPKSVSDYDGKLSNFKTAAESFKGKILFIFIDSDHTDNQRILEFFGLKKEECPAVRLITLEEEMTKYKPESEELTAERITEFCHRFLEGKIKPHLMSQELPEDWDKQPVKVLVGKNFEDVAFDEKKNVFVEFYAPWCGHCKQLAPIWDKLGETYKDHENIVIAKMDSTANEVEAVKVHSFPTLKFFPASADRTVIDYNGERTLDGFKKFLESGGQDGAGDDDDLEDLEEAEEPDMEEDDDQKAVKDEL
The depositor's hits bear a star; ? = inconclusive; . = no result given; ! = not active in a repeat. Rows were chosen to be rich in hits. Some 1.5% of all compounds tested hit in one or more screens of this group.

SMILES | ERp5 inh | SIRT5 block | S100A4 inh HTS | INS-1E GSIS act | PDI inh
CC(C)NC(=O)N1[C@@H](C#N)[C@H](c2ccc(C#CC3CC3)cc2)[C@@H]1CO | ? | 0 | -4 | -7 | .
C[C@@H]1CCCCO[C@H](CN(C)C(=O)C2CCCCC2)[C@@H](C)CN([C@@H](C)CO)C(=O)c2cc(NS(=O)(=O)c3cccs3)ccc2O1 | -6 | 10 | 2 | -15 | .
O=C(CN1CCOCC1)NCC[C@@H]1CC[C@@H](NC(=O)Nc2ccc(F)cc2)[C@H](CO)O1 | -4 | 16* | 5 | 6 | .
CC(C)NC(=O)N(C)C[C@@H]1OCCCC[C@@H](C)Oc2ccc(NS(=O)(=O)c3ccc(Cl)cc3)cc2C(=O)N([C@@H](C)CO)C[C@H]1C | 1 | -5 | 3 | -8 | .
CC1(C(=O)NCc2cccc(C(F)(F)F)c2)CCN1Cc1cc2ccccc2o1 (stereo not drawn) | 4 | -21 | -1 | . | -7
CO[C@@H]1CC[C@H]2CCOc3c(C#N)cccc3C(=O)N(C)C[C@@H](c3ccccc3)CC(=O)N(C)C[C@H]1O2 | 1 | 0 | 16 | 4 | .
COc1ccc(CCNC(=O)C(C)Sc2ccccc2)cc1OC (stereo not drawn) | . | . | . | . | -3
C[C@@H]1CN([C@@H](C)CO)C(=O)c2cc(NS(C)(=O)=O)ccc2O[C@@H](C)CCCCO[C@@H]1CN(C)C(=O)c1ccncc1 | 2 | 0 | 1 | 0 | .
CCC(=O)N(C)C[C@H]1Oc2cc(-c3ccccc3C)ccc2S(=O)(=O)N([C@H](C)CO)C[C@H]1C | -2 | 4 | 7 | -11 | .
O=c1[nH]nc(-c2cccs2)c2ccccc12 | -4 | -1 | -7 | 172* | 4
C[C@@H]1CN([C@H](C)CO)S(=O)(=O)c2ccc(-c3ccc(C#N)cc3)cc2O[C@H]1CN(C)C | -4 | -9 | -10 | 48* | .
C[C@H]1CN([C@@H](C)CO)C(=O)Cc2cc(NC(=O)Nc3cccc4ccccc34)ccc2O[C@H]1CN(C)Cc1ccc(Cl)c(Cl)c1 | -7 | 15* | 2 | 5 | .
C[C@@H]1CN([C@@H](C)CO)C(=O)c2cc(C#CC3CCCC3)cnc2O[C@H]1CN(C)C(=O)C1CC1 | 2 | 0 | -29 | 4 | .
C/C=C/Cn1c(N(C)Cc2ccccc2)nc2c1c(=O)[nH]c(=O)n2C | 1 | . | -8 | 47* | -19
CCN(CC)S(=O)(=O)c1ccc(N2CCOCC2)c(NC(=O)c2cccc3c(=O)c(C)c(-c4ccccc4)oc23)c1 | 6 | -3 | 1 | 11 | -3
COc1cc(NC(=O)Cc2ccc([N+](=O)[O-])cc2)c(C(=O)O)cc1OC | -6 | 20* | -9 | 4 | 6
COc1cccc(S(=O)(=O)N(C)C[C@@H]2Oc3cc(C4=CCCCC4)ccc3S(=O)(=O)N([C@@H](C)CO)C[C@@H]2C)c1 | -9 | 21* | 2 | 2 | .
COc1ccc(C2=Nn3c(nnc3-c3ccccc3OC)SC2)cc1OC1CCOC1 (stereo not drawn) | 0 | . | 0 | 56* | 0
C[C@@H]1CN([C@H](C)CO)C(=O)Cc2cc(NC(=O)Nc3cccc4ccccc34)ccc2O[C@@H]1CN(C)Cc1ccc(Cl)c(Cl)c1 | -2 | 1 | -2 | -1 | .
COc1cccc(C(=O)Nc2ccc3c(c2)C(=O)N(C)C[C@@H](OC)[C@@H](C)CN(CCc2ccccc2)[C@@H](C)CO3)c1 | 3 | 15* | -19 | 1 | .
C/C=C/c1ccc(C2[C@H]3CNC[C@@H]2N3S(=O)(=O)c2ccccc2OC)cc1 (stereo partly drawn) | -1 | -1 | -14 | 7 | .
COCCNC(=O)C[C@@H]1CC[C@@H](NC(=O)NC2CCCC2)[C@@H](CO)O1 | -4 | -5 | -8 | 3 | .
CC(C)NC(=O)Nc1ccc2c(c1)CC(=O)N([C@H](C)CO)C[C@H](C)[C@H](CN(C)C(=O)Nc1ccccc1)O2 | -6 | 0 | 2 | 11 | .
O=C(Cc1ccccc1)Nc1cccc(N2C(=O)C=CC2=O)c1 | 7 | -1 | -2 | 59* | -2
CN(C)Cc1cn(CC[C@H]2CC[C@@H](NC(=O)Nc3ccccc3F)[C@@H](CO)O2)nn1 | 1 | 18* | 12 | 14 | .
SMILES | ERp5 inh | SIRT5 block | S100A4 inh HTS | INS-1E GSIS act | PDI inh
Cc1cc(OCc2cc(C(=O)NC(C)c3c(C)nn(C)c3C)no2)cc(C)c1Cl (stereo not drawn) | 5 | 18* | 3 | -41 | 6
O=C(CSc1nc2ccccc2c(=O)n1-c1ccccc1)NCc1ccc2c(c1)OCO2 | . | . | . | 110* | -6
Cc1c(NC(=O)c2ccccc2NC(=O)c2ccccc2)cccc1C(=O)O | 0 | 1 | 3 | -6 | -12
CC(=O)N(C)c1ccc(NC(=O)COc2ccc(Br)cc2C)cc1 | ? | 3 | 1 | -12 | -10
Cc1noc(C)c1NC(=O)N(C)C[C@@H]1OCCCC[C@@H](C)Oc2ccc(NS(=O)(=O)c3ccc(F)cc3)cc2C(=O)N([C@@H](C)CO)C[C@H]1C | -2 | 9 | 3 | 13 | .
COC(=O)C[C@H]1CC[C@H]2[C@@H](COC[C@H](O)CN2S(=O)(=O)c2ccccc2OC)O1 | -5 | 17* | -5 | 8 | .
C[C@@H]1CN([C@@H](C)CO)S(=O)(=O)c2ccc(-c3cccc(C#N)c3)cc2O[C@@H]1CN(C)C(=O)c1ccc(F)cc1 | -1 | 3 | 131*! | -11 | 8

Screening results as filed in PubChem BioAssay.
